Screening results: PubChem, several laboratories
Measles CPE: protection of cells from measles virus. Measles virus-infected cells, CPE protection, absorbance. protection (pct of control), % at 4 µM. 140,000 tested, 1.5% active; in the data active means protection mostly above about 24%, no sharp cut-off; inactive means mostly below about 26%
NPY-Y2 antag: blocks the human neuropeptide Y Y2 receptor; NPY-Y2 expressing cells, antagonist mode; inhibition, % at 2.7 µM; 140,000 tested, 0.99% active;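 further: 0% = vehicle with agonist challenge and 100% = reference antagonist with challenge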
Mdm2 ligase inh: inhibitors of human Mdm2 E3 ubiquitin ligase | Q00987 | cell-based MDM2 ubiquitination luciferase reporter, 2 h; 0 = plate control, 100 = twice control, blank-subtracted | signal enhancement, % at 5 µM | 210,000 tested, 0.11% active | AID 1230;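 active means signal enhancement of 30% or more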;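 further: luminescence tracks abundance of the self-degrading MDM2-luciferase fusion protein; higher signal means inhibition of MDM2 E3 ligase activity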
Target sequence (Q00987 whole entry, looked up, the tested form may be a part): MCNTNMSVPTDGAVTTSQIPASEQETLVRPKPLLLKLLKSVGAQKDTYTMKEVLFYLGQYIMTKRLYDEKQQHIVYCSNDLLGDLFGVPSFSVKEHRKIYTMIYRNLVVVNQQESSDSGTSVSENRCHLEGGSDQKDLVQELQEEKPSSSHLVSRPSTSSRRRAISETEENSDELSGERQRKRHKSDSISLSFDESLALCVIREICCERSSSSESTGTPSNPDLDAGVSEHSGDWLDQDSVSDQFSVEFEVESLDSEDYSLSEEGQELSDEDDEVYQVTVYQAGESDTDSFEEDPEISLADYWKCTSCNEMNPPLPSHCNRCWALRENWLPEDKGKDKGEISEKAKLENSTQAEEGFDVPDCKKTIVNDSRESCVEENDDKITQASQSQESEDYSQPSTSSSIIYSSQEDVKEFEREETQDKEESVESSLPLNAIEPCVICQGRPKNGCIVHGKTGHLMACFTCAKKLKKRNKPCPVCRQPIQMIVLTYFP
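Buffer or medium: Cells held in DMEM | Assay system: Stable mammalian line carrying autodegrading MDM2–luciferase fusion reporter | Quantity: 2000 cells/well | Times: 4 h settle plus 2 h compound, 37 °C | Doses: One concentration, 5 µM, with 0.2% DMSO | Technique: Luminescence with SteadyLite reagent, 15 min at room temperature | Benchmarks: Plate controls and plate blanks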
NPY-Y1 PAM-ag: potentiates or activates human NPY-Y1 receptor | P25929 | NPY-Y1 expressing cells, potentiator/agonist activation | activation, % at 3.6 µM | 220,000 tested, 0.37% active; in the data active means activation above about 33%, passing the limit was not always enough;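 further: cells stimulated with NPY at EC10 then isoproterenol at EC100; 0% = low agonist plus stimulus and 100% = saturating agonist plus stimulus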
NPY Y1 blocker: blocks the human neuropeptide Y Y1 receptor. P25929. HEK293-CNG Y1 cells, membrane potential fluorescence; NPY at EC95, then isoproterenol. inhibition, % at 3.6 µM. 200,000 tested, 1% active;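 active means inhibition above the campaign mean inhibition of all tested compounds plus 3 SD, cut at about 20% in these data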;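 further: 0% = DMSO wells given NPY plus isoproterenol and 100% = isoproterenol alone without NPY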
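Assay system: HEK293 cells with Y1 receptor plus CNG channel | Probe or stimulus: NPY (25 nM), isoproterenol (1 µM), Ro 20-1724 (25 µM) | Timing: Compound incubation 1 h at room temperature, readout 45 min post-stimulation | Measured by: Membrane-potential fluorescent dye readout | Benchmarks: High control isoproterenol alone, low control NPY with isoproterenol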
NPY-Y2 PAM-ag: potentiates or activates human NPY-Y2 receptor; cells expressing NPY-Y2, potentiator/agonist read-out; activation, % at 3.6 µM; P49146; 220,000 tested, 0.45% active; in the data active means activation above about 27%;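 further: cells stimulated with NPY near EC25 plus isoproterenol at EC100; 0% = vehicle plus submaximal agonist and 100% = vehicle plus saturating agonist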
NPY-Y1 ant conf: confirmation of human neuropeptide Y receptor Y1 antagonists; HEK293-CNG NPY-Y1, membrane potential fluorescence, cAMP; NPY challenge against isoproterenol-raised cAMP; shares compounds with NPY Y1 blocker; inhibition, % at 3.6 µM; 1,200 tested, 21% active; in the data active means inhibition above about 20%;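 further: 0% = vehicle with agonist plus stimulus and 100% = stimulus alone without agonist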
NPY2 antag ctr: antagonizes human NPY-Y2, counter-screen to NPY-Y1 antagonists; AID 1255; HEK293 NPY-Y2 CNG membrane potential fluorescence, antagonism; cells given NPY, then isoproterenol; shares compounds with NPY Y1 blocker; 1,200 tested, 28% active; inhibition, % at 3.6 µM;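 further: 0% = DMSO with agonist challenge and 100% = reference antagonist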
Active calls of the source: *; . = not tested or not shown. This is a sample that favours compounds with a hit; in the whole collection about 2.8% have one here. Unless noted, no stated cut-off is given here; in the data, active means inhibition above about 17%; inactive means the rest.

SMILES	Measles CPE	NPY-Y2 antag	Mdm2 ligase inh	NPY-Y1 PAM-ag	NPY Y1 blocker	NPY-Y2 PAM-ag	NPY-Y1 ant conf	NPY2 antag ctr
CC(C)COc1ccc(Br)cc1CNC(C)(C)C	.	.	14.6	1.4	27.8*	25.7	19.9	9.8
COC(=O)c1ccc(COC(=O)CNC(=O)c2ccc(-c3ccccc3)cc2)cc1	10.3	4.4	9.6	-6.8	20.8*	-6.7	-1.6	2.5
Cc1cc(C(C)(C)C)oc1C(=O)N(CC(=O)NC1CCCC1)c1ccc(F)cc1	4.3	15.0	2.1	-3.8	27.4*	0.4	5.6	5.7
COc1ccc(CCNC(=O)c2cc3c(C)nccc3[nH]c2=O)cc1OC	.	.	-11.1	8.5	-2.0	7.2	.	.
CSc1ccc(-c2nc3cnccn3c2Nc2ccc3c(c2)OCO3)cc1	9.7	11.9	-7.3	12.6	27.6*	17.3	16.0	5.1
CCOc1ccc(N2C(=O)C(=O)/C(=C(/O)c3ccccc3)C2c2ccccc2[N+](=O)[O-])cc1 (stereo unspecified)	.	.	-5.8	11.1	.	12.2	.	.
CN(C1CCCCC1)S(=O)(=O)Cc1ccccc1	.	-1.6	-5.0	9.7	24.6*	0.3	4.2	1.5
Cc1cccc(N2C(=S)NC3c4ccccc4OC2(C)C3C(=O)N(C)C)c1 (stereo unspecified)	.	.	-2.7	6.9	-1.5	18.5	.	.
CCCCCCCn1c2c(c(=N)c3c1CCC3)CCCC2	.	.	-41.1	-60.5	79.8*	-36.9	56.8*	42.5*
O=C(COC(=O)c1ccc(S(=O)(=O)NCc2ccco2)cc1)NC1CCCCCC1	6.2	1.2	-9.9	16.4	2.1	7.8	.	.
CCCCCCn1c2c(c(=N)c3c1CCC3)CCC2	14.0	3.2	-19.6	-71.5	23.7*	3.9	29.2*	16.7
Cc1cc(NC(=O)c2cc3n(n2)C(C(F)(F)F)CC(c2ccc(Cl)c(Cl)c2)N3)no1 (stereo unspecified)	6.0	3.3	-4.1	20.2	21.4*	11.1	0.0	3.6
Cc1ccc(C)c(N2CN(CCC3=CCCCC3)CNC2=S)c1	.	.	-21.4	7.7	.	-2.5	.	.
O=C(NCCN1CCOCC1)c1cc(-c2ccco2)on1	4.2	6.0	8.8	4.4	20.6*	5.4	-1.3	0.2
Nc1[nH]c(N=NC(=O)c2ccccc2)c2ccccc12	19.2	5.1	-43.6	-6.4	0.7	-5.7	.	.
O=C1c2ccccc2N2C(=O)c3ccccc3C2N1O (stereo unspecified)	7.4	0.2	-15.6	3.1	-1.4	-3.6	.	.
COc1cccc(CNC23CC4CC(CC(C4)C2)C3)c1OCc1ccccc1	.	.	-20.1	-89.6	164.8*	-22.7	114.2*	84.2*
COc1ccccc1CCNC(=O)c1nc(-c2cccs2)no1	.	.	-18.7	-11.2	23.8*	-17.7	8.2	4.9
CC(CCCCC(=O)Nc1ccc(C(F)(F)F)cc1)NCCc1cnc[nH]1 (stereo unspecified)	.	.	.	3.4	-2.1	-5.0	.	.
COc1ccc(CCN2C(=O)C(O)=C(C(=O)c3ccco3)C2c2cccs2)cc1OC (stereo unspecified)	17.9	5.5	0.8	-26.8	22.6*	-16.5	7.3	6.7
COc1ccc(OC)c(CN2CCC(CO)(CCOc3ccccc3)CC2)c1	.	.	-12.5	-39.0	11.4	-49.2	.	.
Cc1noc(C)c1COc1ccc(C(=O)Nc2ccccc2)cc1	.	.	-5.7	-1.8	-0.7	-12.3	.	.
CCOC(=O)c1c(C)noc1CP(=O)(c1ccccc1)c1ccccc1	10.7	16.6	-17.5	-22.0	31.4*	-13.2	15.7	8.8
COC(=O)CNC(=O)C12CC3CC(C1)CC(c1ccc(C)cc1)(C3)C2	.	.	0.5	5.8	6.4	-9.5	.	.
CCN(CC(O)COc1ccc(OCC(O)CN(CC)C2CCCCC2)cc1)C1CCCCC1 (stereo unspecified)	5.8	9.5	-12.2	-53.0	21.5*	-10.7	5.6	31.9*
SMILES	Measles CPE	NPY-Y2 antag	Mdm2 ligase inh	NPY-Y1 PAM-ag	NPY Y1 blocker	NPY-Y2 PAM-ag	NPY-Y1 ant conf	NPY2 antag ctr
COc1cc2c(cc1OC)-c1cc(Nc3ccccc3)nc(=O)n1CC2	.	.	4.5	-21.6	.	-53.5	.	.
CCOc1cc(CNCCCN2CCOCC2)cc(Br)c1OCC(=O)Nc1cccc(C(F)(F)F)c1	7.9	12.3	-7.8	-43.4	27.1*	-29.3	17.1	23.6*
COc1cc2nc(SCc3ccc(Cl)cc3Cl)n(Cc3cccs3)c(=N)c2cc1OC	4.1	-3.4	-22.5	28.2	-1.6	-1.3	.	.
CCC(=O)Nc1ccc(-c2cc3ccccc3oc2=O)cc1	.	.	-9.5	22.8	-0.8	-18.0	.	.
COc1ccccc1-n1cnc2cc(NCc3cccs3)ccc21	8.8	10.1	-7.6	0.9	21.3*	-5.0	9.3	20.2*
Cc1cc(N2CCN(c3cccc(C)c3C)CC2)nc(-c2ccccc2)n1	22.7	13.8	.	-22.9	20.9*	-33.6	21.8*	17.4*
O=C1N(Cc2cccc(Cl)c2)C[C@@H]2C[C@@H](c3cccn3-c3nccs3)N3CCC[C@@]123	.	.	-9.4	-27.0	26.3*	-24.6	4.1	6.1
Cc1ccc2c(c1)c1c(n2CC(O)Cn2c(C)nc3ccccc32)CCCC1 (stereo unspecified)	4.0	5.9	-10.7	-1.6	10.6	15.0	.	.
O=C(CCCCN1CCCCC1)c1ccc2c(c1)Cc1ccccc1-2	.	.	-13.2	-45.5	24.2*	-23.0	19.2	7.5
Cc1cccc(C2c3[nH]c4ccccc4c3CCN2Cc2cccn2-c2ncccn2)c1 (stereo unspecified)	.	.	-6.2	-22.7	32.4*	-4.0	13.7	13.8
CCOc1cc(CNCC(C)C)c(Cl)cc1OCC(=O)Nc1ccccc1	.	.	.	14.0	2.8	-26.2	.	.
COc1cc2c(cc1OC)C(c1cccs1)N(C(=S)NC(C)C)CC2 (stereo unspecified)	.	.	-2.0	-11.8	29.9*	-12.0	10.3	5.5
CC(C)OC(=O)CSc1nc(Cc2ccccc2)nc2ccccc12	.	.	-4.8	-2.7	8.9	-17.0	.	.
COc1ccccc1NC(=O)COc1ccc(Br)cc1CNCCCN1CCOCC1	.	.	-11.2	-11.4	22.2*	-3.9	11.9	14.7
Cn1c2ccccc2c2cnn(CC(=O)O)c(=O)c21	6.0	11.6	-11.4	-48.0	25.9*	-39.5	7.1	7.1
COc1ccc(N=c2oc3cc(O)ccc3cc2C(=O)NCC2CCCO2)cc1 (stereo unspecified)	7.3	16.7	.	-17.4	33.2*	-8.9	11.1	5.8
CCOc1ccc(NC2OCC(O)C(O)C2O)c([N+](=O)[O-])c1 (stereo unspecified)	.	.	-0.9	1.2	0.1	10.2	.	.
COC(=O)C1C(=O)c2c([nH]c(C(=O)OC3CCCC3C)c2C)CC1C (stereo unspecified)	24.7	3.3	-1.1	8.2	3.8	6.5	.	.
